Measurements reported in ChEMBL document CHEMBL2440017, “Discovery of a potent, selective, and orally bioavailable histamine H3 receptor antagonist SAR110068 for the treatment of sleep-wake disorders” (Bioorg Med Chem Lett, 2013).

Key:
[1] = tested on: Cynomolgus monkey; experiment: Cardiotoxicity in cynomolgus monkey assessed as blood arterial pressure and heart rate at 10 mg/kg, iv; format: toxicity, organism-based, Macaca fascicularis; set-up: dose 10 mg/kg, route intravenous; conditions: in vivo
Procedure, shortened: (§1)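 Anaesthetized cynomolgus monkeys dosed 10 mg/kg i.v. Arterial blood pressure, heart rate and ECG (PR, QRS, QTc intervals) monitored. Plasma drug sampled at 5, 15 and 30 min post-dose.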

[2] = tested on: Cynomolgus monkey; experiment: Cardiotoxicity in cynomolgus monkey assessed as PR, QRS, QTc interval at 10 mg/kg, iv; format: toxicity, organism-based, Macaca fascicularis; set-up: dose 10 mg/kg, route intravenous; conditions: in vivo; procedure, shortened: as §1
[3] = tested on: Mus musculus; experiment: Neurologic toxicity in mouse at 10 to 30 mg/kg, po; format: organism-based; set-up: dose 10-30 mg/kg, route oral; conditions: in vivo
Procedure, shortened: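 Acute oral behavioral safety evaluation in mice. Oral doses were 0, 10 and 30 mg/kg. Behavioral, neurologic and autonomic signs were scored.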

[4] = tested on: Mus musculus; experiment: Toxicity in mouse assessed as tremors at 100 mg/kg, po; format: organism-based; set-up: dose 100 mg/kg, route oral; conditions: in vivo
[5] = tested on: Mus musculus; experiment: Toxicity in mouse assessed as behavioral side effect at 30 mg/kg, po; format: organism-based; set-up: dose 30 mg/kg, route oral; conditions: in vivo
Procedure, shortened: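 Group acute oral behavioral safety study in mice at 30 mg/kg p.o., scored for behavioral side effects.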

[6] = Genotoxicity in micronucleus (unknown origin) at 5 to 950 ug/ml
Procedure, shortened: (§2)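 Ames II and micronucleus tests, Ames over 3–1000 µg/mL and MNT over 5–950 µg/mL. Each run with and without metabolic activation by human liver microsome preparations.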

[7] = tested on: Salmonella typhimurium; experiment: Genotoxicity in Salmonella typhimurium at 3 to 1000 ug/ml by Ames 2 test; format: toxicity, organism-based; conditions: salmonella enterica subsp. enterica serovar typhimurium; procedure, shortened: as §2
[8] = Inhibition of CYP450 in human hepatocytes at > 100 uM; format: ADME, cell-based, Hepatocyte
[9] = Ratio of AUC (0 to infinity) in Sprague-Dawley rat brain to AUC (0 to infinity) in Sprague-Dawley rat at 2 mg/kg, iv; format: ADME, organism-based; set-up: dose 2 mg/kg, route intravenous; conditions: read-out: Ratio AUC
Procedure, shortened: (§3)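 Male Sprague–Dawley rats received 2 mg/kg i.v. (0.5 mg/mL in saline) or 10 mg/kg p.o. (1.0 mg/mL in 0.5% MC/0.2% Tween80). Plasma and brain AUC0-inf were measured, and the B/P ratio was calculated from i.v. AUC0-inf.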

[10] = Oral bioavailability in Sprague-Dawley rat plasma at 10 mg/kg; format: ADME, organism-based; procedure, shortened: as §3
[11] = Elimination half life in Sprague-Dawley rat plasma at 10 mg/kg, po; format: ADME, organism-based; set-up: dose 10 mg/kg, route oral; conditions: read-out: beta t1/2 (converted)
Procedure, shortened: (§4)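 Oral gavage at 10 mg/kg to male OF1 mice (vehicle 5% DMSO/0.5% MC/0.2% Tween80, 1.0 mg/mL) or male Sprague-Dawley rats (vehicle 0.5% MC/0.2% Tween80, 1.0 mg/mL). Plasma and brain exposure and half-life determined.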

[12] = Volume of distribution in Sprague-Dawley rat plasma at 2 mg/kg, iv; format: ADME, organism-based; set-up: dose 2 mg/kg, route intravenous; procedure, shortened: as §3
[13] = Elimination half life in Sprague-Dawley rat plasma at 2 mg/kg, iv; format: ADME, organism-based; set-up: dose 2 mg/kg, route intravenous; conditions: read-out: beta t1/2 (converted)
Procedure, shortened: (§5)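 Male OF1 mice or male Sprague-Dawley rats, single 2 mg/kg i.v. dose. Mouse vehicle 50% 1-methyl-2-pyrrolidinone in saline at 1.0 mg/mL; rat vehicle saline at 0.5 mg/mL. Plasma and brain levels followed over time; AUC0-inf, t1/2 and clearance derived from exposure. Brain/plasma ratio uses i.v. AUC0-inf.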

[14] = AUC (0 to infinity) in Sprague-Dawley rat plasma at 2 mg/kg, iv; format: ADME, organism-based; set-up: time infinity, dose 2 mg/kg, route intravenous; procedure, shortened: as §5
[15] = Elimination half life in OF1 mouse brain at 10 mg/kg, po; format: ADME, organism-based; set-up: dose 10 mg/kg, route oral; conditions: read-out: beta t1/2 (converted); procedure, shortened: as §4
[16] = AUC in OF1 mouse brain at 10 mg/kg, po; format: ADME, organism-based; set-up: dose 10 mg/kg, route oral; procedure, shortened: as §4
[17] = AUC (0 to infinity) in OF1 mouse brain at 2 mg/kg, iv; format: ADME, organism-based; set-up: time infinity, dose 2 mg/kg, route intravenous; procedure, shortened: as §5
[18] = Oral bioavailability in OF1 mouse plasma at 10 mg/kg; format: ADME, organism-based
Procedure, shortened: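 Male OF1 mice received 2 mg/kg i.v. (1.0 mg/mL in 50% 1-methyl-2-pyrrolidinone/saline) or 10 mg/kg p.o. (1.0 mg/mL in 5% DMSO/0.5% MC/0.2% Tween80). Plasma and brain AUC0-inf were measured, and the B/P ratio was calculated from i.v. AUC0-inf.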

[19] = Elimination half life in OF1 mouse plasma at 2 mg/kg, iv; format: ADME, organism-based; set-up: dose 2 mg/kg, route intravenous; conditions: read-out: beta t1/2 (converted); procedure, shortened: as §5
[20] = molecular target: T1, Cytochrome P450 1A2 (Homo sapiens, UniProt P05177); experiment: Inhibition of CYP1A2 (unknown origin); format: ADME
T1 sequence (P05177 whole entry): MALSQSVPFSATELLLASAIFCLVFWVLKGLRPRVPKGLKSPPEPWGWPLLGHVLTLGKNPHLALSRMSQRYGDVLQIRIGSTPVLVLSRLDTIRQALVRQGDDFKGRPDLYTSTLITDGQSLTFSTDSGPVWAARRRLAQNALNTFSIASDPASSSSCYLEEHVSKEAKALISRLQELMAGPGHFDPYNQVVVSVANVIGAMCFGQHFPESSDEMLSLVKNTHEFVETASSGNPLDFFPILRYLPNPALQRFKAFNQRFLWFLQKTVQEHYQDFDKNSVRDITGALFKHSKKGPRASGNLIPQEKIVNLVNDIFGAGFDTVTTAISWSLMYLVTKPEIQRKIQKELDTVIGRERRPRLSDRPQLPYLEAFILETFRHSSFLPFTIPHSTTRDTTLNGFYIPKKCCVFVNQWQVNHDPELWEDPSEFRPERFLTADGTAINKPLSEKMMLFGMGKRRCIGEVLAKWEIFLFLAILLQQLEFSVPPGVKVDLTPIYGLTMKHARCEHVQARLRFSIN

[21] = molecular target: Cytochrome P450 2C9 (Homo sapiens, UniProt P11712); experiment: Inhibition of CYP2C9 (unknown origin); format: ADME
[22] = tested on: Hepatocyte; experiment: Clearance in human hepatocytes; format: ADME, cell-based
Procedure, shortened: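 Human hepatocytes in vitro, n = 4 preparations. Metabolic clearance expressed per 10^6 hepatocytes per hour. Also tested at a lower 0.5 concentration to check for concentration dependence.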

[23] = molecular target: CYP3A4 (Homo sapiens, UniProt P08684); experiment: Inhibition of CYP3A4 (unknown origin) at 5 uM; format: ADME
[24] = Metabolic stability in rabbit microsomes; format: ADME, Oryctolagus cuniculus, Microsome
Procedure, shortened: (§6)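 Percentage biotransformation measured in vitro in liver microsomes of each species.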

[25] = Metabolic stability in monkey microsomes; format: ADME, Macaca mulatta, Microsome; conditions: rhesus monkey; procedure, shortened: as §6
[26] = Metabolic stability in rat microsomes; format: ADME, Microsome; procedure, shortened: as §6
[27] = tested on: Plasma; experiment: Metabolic stability in dog plasma; format: ADME, cell-free, Canis lupus familiaris
Procedure, shortened: (§7)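 Compound stability measured in plasma of each species in vitro.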

[28] = tested on: Plasma; experiment: Metabolic stability in rat plasma; format: ADME, cell-free; procedure, shortened: as §7
[29] = species on record: Homo sapiens; experiment: Inhibition of sigma 2 receptor (unknown origin) at 10 uM
Procedure, shortened: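 CEREP selectivity panel: percent inhibition of control specific binding at 10 µM.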

[30] = molecular target: T2, Histamine H3 receptor (Homo sapiens, UniProt Q9Y5N1); experiment: Displacement of [3H]N-alpha-methylhistamine from human histamine H3 receptor expressed in CHO cells; format: cell-based
[31] = molecular target: T2, Histamine H3 receptor; experiment: Antagonist activity at human histamine H3 receptor expressed in CHO cells co-expressing CRE-Luc; format: functional, cell-based
[32] = Drug degradation in gastrointestinal tract simulation medium after 48 hrs at room temperature; format: physicochemical; conditions: read-out: Drug degradation
Procedure, shortened: (§8)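 Compound kept 48 h at room temperature in water, aqueous solutions of pH 1.0–7.4, DMSO, or GI-tract simulation medium. Percent degradation measured.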

[33] = Drug degradation in DMSO after 48 hrs at room temperature; format: physicochemical; conditions: read-out: Drug degradation; procedure, shortened: as §8
[34] = Distribution coefficient, log D of the compound at pH 7.4; format: physicochemical; conditions: octanol/water

T2 sequence (Q9Y5N1 whole entry): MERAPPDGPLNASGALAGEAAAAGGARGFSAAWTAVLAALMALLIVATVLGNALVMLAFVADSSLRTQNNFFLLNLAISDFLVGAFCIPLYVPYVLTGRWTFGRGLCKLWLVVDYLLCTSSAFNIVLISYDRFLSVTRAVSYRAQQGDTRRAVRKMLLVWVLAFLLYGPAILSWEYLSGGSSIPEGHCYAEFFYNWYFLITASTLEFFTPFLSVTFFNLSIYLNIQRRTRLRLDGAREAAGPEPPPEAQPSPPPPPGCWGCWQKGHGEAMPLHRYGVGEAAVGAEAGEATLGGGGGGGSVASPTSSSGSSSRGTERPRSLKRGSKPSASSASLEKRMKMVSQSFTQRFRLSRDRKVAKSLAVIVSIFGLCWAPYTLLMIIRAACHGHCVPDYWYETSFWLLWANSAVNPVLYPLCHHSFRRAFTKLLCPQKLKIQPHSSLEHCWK
Sequence of CYP3A4 (P08684 whole entry): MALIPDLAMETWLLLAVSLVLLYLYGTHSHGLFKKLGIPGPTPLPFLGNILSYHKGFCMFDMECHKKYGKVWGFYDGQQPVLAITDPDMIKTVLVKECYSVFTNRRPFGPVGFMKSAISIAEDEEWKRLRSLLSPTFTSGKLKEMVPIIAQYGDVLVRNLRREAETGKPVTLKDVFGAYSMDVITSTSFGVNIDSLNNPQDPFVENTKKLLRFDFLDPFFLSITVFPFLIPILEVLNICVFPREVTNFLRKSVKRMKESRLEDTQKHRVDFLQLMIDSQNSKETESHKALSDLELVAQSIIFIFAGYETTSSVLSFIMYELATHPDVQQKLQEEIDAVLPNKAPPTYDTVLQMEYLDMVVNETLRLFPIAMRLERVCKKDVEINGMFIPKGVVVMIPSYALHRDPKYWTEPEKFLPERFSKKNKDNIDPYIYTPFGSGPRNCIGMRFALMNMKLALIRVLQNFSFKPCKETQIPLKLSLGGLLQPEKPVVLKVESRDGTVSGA
Sequence of Cytochrome P450 2C9 (P11712 whole entry): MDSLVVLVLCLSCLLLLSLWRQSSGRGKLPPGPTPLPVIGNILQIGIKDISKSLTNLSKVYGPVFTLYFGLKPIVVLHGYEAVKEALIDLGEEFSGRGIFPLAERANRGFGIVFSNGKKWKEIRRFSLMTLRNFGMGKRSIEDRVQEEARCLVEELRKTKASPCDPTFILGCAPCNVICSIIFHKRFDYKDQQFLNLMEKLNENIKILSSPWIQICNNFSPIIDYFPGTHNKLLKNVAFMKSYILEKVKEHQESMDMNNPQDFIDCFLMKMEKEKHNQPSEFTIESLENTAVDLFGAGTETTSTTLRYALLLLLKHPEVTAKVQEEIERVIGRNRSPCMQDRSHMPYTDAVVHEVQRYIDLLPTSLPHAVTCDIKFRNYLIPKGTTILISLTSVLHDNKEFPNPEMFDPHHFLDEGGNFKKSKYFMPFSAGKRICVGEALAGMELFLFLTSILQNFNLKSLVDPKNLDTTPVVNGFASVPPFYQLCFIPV

Cc1cc(N2CC[C@H](N3CCC[C@@H]3C)C2)ccc1NC(=O)C1CCOCC1
Activity [1]: Non-toxic
Activity [2]: Non-toxic
Activity [3]: Non-toxic
Activity [4]: Non-toxic
Activity [5]: Non-toxic
Activity [6]: Non-toxic
Activity [7]: Non-toxic
inhibition (INH) [8]: Not Active
Kp [9]: 0.33
bioavailability [10]: 80%
half-life [11]: 3 h
Vd [12]: 3.1 L/kg
half-life [13]: 4.3 h
AUC(0-inf) [14]: 2100 ng·h/mL
half-life [15]: 1.9 h
AUC [16]: 1200 ng·h/mL
AUC(0-inf) [17]: 380 ng·h/mL
bioavailability [18]: 58%
half-life [19]: 3.6 h
inhibition (INH) [20]: Active
inhibition (INH) [21]: Active
CLH [22]: 0.031 mL/h
inhibition at 5 µM [23]: 61%
Stability [24]: Stable
Stability [25]: Stable
Stability [26]: Stable
Stability [27]: Stable
Stability [28]: Stable
inhibition [29]: 53%
Ki [30]: 1 nM
EC50 [31]: 0.9 nM
degraded at 48 h [32]: < 2%
degraded at 48 h [33]: < 2%
logD [34]: 0.15
